Results gathered from unrelated publications.
Target: D(3) dopamine receptor (DRD3, Homo sapiens, UniProt P35462)

CC(C)N1CCC[C@H]1CNC(=O)c1cn(C2CCCC2)c(=O)c2c1c1ccccc1n2C  inhibition (ligand displacement, radioligand; 10 µM): 26%
COCc1c(-c2cc3cc(C)cc(OC)c3s2)c2c(N)ncnn2c1CN1CCNC(=O)C1  inhibition (ligand displacement, radioligand; 10 µM): 29%
c1ccc(C2(N3CCCCC3)CCCCC2)cc1  inhibition (enzyme activity, inhibitor; 10 µM): -9.9%
Cc1c(N2CCNCC2)nc2ccc(Br)cc2c1C(=O)NC[C@H](CCC(=O)O)c1ccccc1Cl  inhibition (ligand displacement; 10 µM): 3.81%
COc1ccc(S(=O)(=O)N2CCCCC2)cc1C  inhibition (ligand displacement, radioligand; 10 µM): < 30%
CCc1ccc(OCC(=O)N2CCN(Cc3ccc4c(c3)OCO4)CC2)c(Br)c1  inhibition (enzyme activity, inhibitor; 10 µM): -4.8%
C[C@H](C(=O)N[C@H]1COc2ccccc2[C@@H]1S(C)(=O)=O)c1ccc(F)cc1  inhibition (cell-free assay; 10 µM): 6%
CN(CCN1CCC(OC(=O)Nc2ccccc2-c2ccccc2)CC1)C(=O)c1ccc(CN2CCC(C(N)=O)CC2)cc1  inhibition (ligand displacement, radioligand; 1 µM): -4%
c1ccc(C(NCCNC(c2ccccc2)c2ccccc2)c2ccccc2)cc1  inhibition (cell-free assay; 10 µM): 77%
O=C(Nc1cccnn1)N1CCN([C@@H]2CCOc3cc(C(F)(F)F)ccc32)CC1  inhibition (cell-free assay; 20 µM): 9%
N#CC1(c2ccccn2)CCN(Cc2cc(C(=O)O)c(=O)n3ccccc23)CC1  inhibition (cell-free assay; 10 µM): -7.39%
COc1ccc(C(=O)NCc2cc(C(C)C)no2)cc1OC1CCN(C)CC1  inhibition (ligand displacement, radioligand; 10 µM): 15%
CC(C)Cn1cnc2c(N)nc3ccccc3c21  inhibition (ligand displacement, radioligand; 10 µM): 18%
